Experimental data published in ChEMBL document CHEMBL3352779, “Synthesis and biological evaluation of 4-aza-2,3-dihydropyridophenanthrolines as tubulin polymerization inhibitors” (Bioorg Med Chem Lett, 2014).
The source made the active and inactive calls. No cut-off for these calls is given here.

Tests used:
Tubulin (Homo sapiens) [1] = target: T1, Tubulin (Homo sapiens) (UniProt P68371+Q9H4B7+P0DPH7+P68366+Q13509+Q71U36+P04350+Q3ZCM7+P07437+P68363+Q9BQE3+Q6PEY2+Q13885+Q9BVA1+Q9BUF5); assay: Induction of tubulin polymerization in human HeLa cells assessed as increase of tubulin polymerized fraction at 5 uM after 24 hrs by immunoblot analysis; format: cell-based
Outline: (§1)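 HeLa cells treated at 5 µM for 24 h, then permeabilized. Soluble and polymerized tubulin fractions collected separately and analysed by immunoblotting, with DMSO-treated cells as control.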

HeLa [2] = assay: Antiproliferative activity against human HeLa cells after 48 hrs by SRB assay; format: functional
Outline: (§2)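 Sulforhodamine B growth assay run on MIAPACA, MCF-7 and HeLa human cancer lines, with etoposide and podophyllotoxin as positive controls. Potency expressed as GI₅₀.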

[3] = (§3) Antiproliferative activity against human MiaPaCa cells after 48 hrs by SRB assay; format: functional; conditions: MIA PaCa-2, 48 h; outline: as §2
MCF7 = assay: Antiproliferative activity against human MCF7 cells after 48 hrs by SRB assay; format: functional; outline: as §2
Tubulin = Tubulin (Bos taurus, UniProt Q6B856+Q862L2+Q862F3); assay: Inhibition of bovine brain tubulin polymerization measured for 1 hr at 1 min intervals by fluorescence assay
HeLa [4] = assay: Cell cycle arrest in human HeLa cells assessed as accumulation of cells at G2/M phase at 5 uM after 24 hrs by FACS analysis (Rvb =33.25 %); format: functional
Tubulin (Homo sapiens) [5] = target: T1, Tubulin (Homo sapiens); assay: Inhibition of tubulin polymerization in human HeLa cells assessed as increase of tubulin soluble fraction at 5 uM after 24 hrs by immunoblot analysis; format: cell-based; outline: as §1
HeLa [6] = assay: Mitotic arrest in human HeLa cells assessed as cell rounding at 5 uM after 24 hrs by immunohistochemistry; format: functional, cell-based
Outline: (§4)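 HeLa cells exposed to 5 µM for 24 h, then fixed and stained with anti-tubulin antibody, with DAPI counterstain. Merged tubulin/DAPI fluorescence images examined for microtubule network and nuclear condensation.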

HeLa [7] = assay: Disruption of microtubule network in human HeLa cells at 5 uM after 24 hrs by immunohistochemistry; format: cell-based; outline: as §4
MiaPaCa = assay: as §3; format: functional; outline: as §2

Row | Compound | GI50 (HeLa [2]) | GI50 [3] | GI50 (MCF7; MCF7, 48 h) | other results
1 | CC(=O)O[C@H]1C(=O)[C@@]2(C)[C@H]([C@H](OC(=O)c3ccccc3)[C@]3(O)C[C@H](OC(=O)[C@H](O)[C@@H](NC(=O)c4ccccc4)c4ccccc4)C(C)=C1C3(C)C)[C@]1(OC(C)=O)CO[C@@H]1C[C@@H]2O |  |  |  | Activity (Tubulin (Homo sapiens) [1]): Active
2 | COc1ccc(C2C3=C(COC3=O)Nc3c2c2cccnc2c2ncccc32)cc1OC (stereo not given) | 40 nM | 5900 nM | 4.6 µM | 
3 | O=C1OCC2=C1C(c1ccc(O)c(Br)c1)c1c(c3cccnc3c3ncccc13)N2 (stereo not given) | < 10 nM | 2000 nM | 7.6 µM | 
4 | O=C1OCC2=C1C(c1cccc(Cl)c1)c1c(c3cccnc3c3ncccc13)N2 (stereo not given) | inactive | 13600 nM |  | GI50 (MCF7): inactive
5 | Cc1cccc(C2C3=C(COC3=O)Nc3c2c2cccnc2c2ncccc32)c1O (stereo not given) | 200 nM | 500 nM | 10.3 µM | 
6 | COc1ccc(C2C3=C(COC3=O)Nc3c2c2cccnc2c2ncccc32)c(OC)c1OC (stereo not given) | 160 nM | 3700 nM | 8.2 µM | 
7 | COc1ccc(F)c(C2C3=C(COC3=O)Nc3c2c2cccnc2c2ncccc32)c1 (stereo not given) | < 10 nM | 20 nM | 0.01 µM | IC50 (Tubulin): 0.83 µM; Activity (HeLa [4]): 82.04%; inhibition (Tubulin (Homo sapiens) [5]): Active; Activity (HeLa [6]): Active; Activity (HeLa [7]): Active
8 | O=C1OCC2=C1C(c1cc(Cl)ccc1O)c1c(c3cccnc3c3ncccc13)N2 (stereo not given) | 300 nM |  |  | GI50 (MiaPaCa): inactive; GI50 (MCF7): inactive
9 | O=C1OCC2=C1C(c1ccc(F)c(F)c1)c1c(c3cccnc3c3ncccc13)N2 (stereo not given) | 30 nM | 500 nM | < 0.01 µM | IC50 (Tubulin): 0.92 µM; Activity (HeLa [4]): 76.44%; inhibition (Tubulin (Homo sapiens) [5]): Active; Activity (HeLa [6]): Active; Activity (HeLa [7]): Active
10 | Cc1ccc(O)c(C2C3=C(COC3=O)Nc3c2c2cccnc2c2ncccc32)c1 (stereo not given) | 600 nM | 1900 nM |  | GI50 (MCF7): inactive
11 | O=C1OCC2=C1C(c1cc(F)c(F)c(F)c1)c1c(c3cccnc3c3ncccc13)N2 (stereo not given) | 2500 nM |  |  | GI50 (MiaPaCa): inactive; GI50 (MCF7): inactive
12 | O=C1OCC2=C1C(c1cc(Br)ccc1O)c1c(c3cccnc3c3ncccc13)N2 (stereo not given) | 1760 nM | 5400 nM | 9.2 µM | 
13 | COc1ccc(C2C3=C(COC3=O)Nc3c2c2cccnc2c2ncccc32)c(O)c1 (stereo not given) | 7000 nM | 9800 nM | 9.7 µM | 
14 | O=C1OCC2=C1C(c1ccc(F)cc1)c1c(c3cccnc3c3ncccc13)N2 (stereo not given) | 150 nM |  |  | GI50 (MiaPaCa): inactive; GI50 (MCF7): inactive
15 | COc1cc(C2C3=C(COC3=O)Nc3c2c2cccnc2c2ncccc32)cc(OC)c1O (stereo not given) | 1700 nM | 100 nM | 2.1 µM | 
16 | COc1ccc(OC)c(C2C3=C(COC3=O)Nc3c2c2cccnc2c2ncccc32)c1 (stereo not given) | < 10 nM | 100 nM | 8.4 µM | IC50 (Tubulin): 2 µM; Activity (HeLa [4]): 73.77%
17 | O=C1OCC2=C1C(c1ccc(O)c(Cl)c1)c1c(c3cccnc3c3ncccc13)N2 (stereo not given) | 300 nM | 900 nM | 7.7 µM | 
18 | COc1cc(C2C3=C(COC3=O)Nc3c2c2cccnc2c2ncccc32)cc(OC)c1OC (stereo not given) | 100 nM | 2800 nM | 1.7 µM | 
19 | COc1cc([C@@H]2c3cc4c(cc3[C@H](O)[C@H]3COC(=O)[C@H]23)OCO4)cc(OC)c1OC [PODOFILOX] | 710 nM | 500 nM | 0.23 µM | inhibition (Tubulin (Homo sapiens) [5]): Active
20 | COc1cc([C@@H]2c3cc4c(cc3[C@@H](O[C@@H]3O[C@@H]5CO[C@@H](C)O[C@H]5[C@H](O)[C@H]3O)[C@H]3COC(=O)[C@H]23)OCO4)cc(OC)c1O [ETOPOSIDE] | 640 nM | 1300 nM | 0.25 µM | 
21 | COc1ccc(C2C3=C(COC3=O)Nc3c2c2cccnc2c2ncccc32)cc1 (stereo not given) | 4200 nM | 3400 nM | 4.6 µM | 
22 | O=C1OCC2=C1C(c1ccc(C(F)(F)F)cc1)c1c(c3cccnc3c3ncccc13)N2 (stereo not given) | 2600 nM | 700 nM | 0.06 µM | 
23 | COc1ccc(C2C3=C(COC3=O)Nc3c2c2cccnc2c2ncccc32)cc1F (stereo not given) | 800 nM | 1200 nM | 6.4 µM | 
